# Most compounds without a hit are left out; they make up all but 3.8% or so of the library.
# Kir21 block: Kir2.1 (mouse) channel inhibition. HEK293-Kir2.1, FluxOR thallium flux fluorescence; hits give low values. AID 1672. 310,000 tested, 0.85% active. B-score at 10 µM. P35561;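 active = fluorescence ratio B-score at or below minus 3 SD of library scores, with starting-brightness B-score within 2 SD, cut at about -4.2 in these data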;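 also: channel flux triggered by added potassium and thallium sulfate stimulus; B-score of peak minus minimum fluorescence over baseline after thallium stimulus; more negative B-score means stronger Kir2.1 block with less thallium influx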
# KCNK9 inh: inhibitors of human KCNK9 two-pore domain potassium channel | Q9NPC2 | HEK293 KCNK9, FluxOR thallium flux fluorescence; hits give low values | B-score at 10 µM | 310,000 tested, 1.2% active | AID 488922;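 active = ratio B-score over 3 SD below the library mean, with starting fluorescence within 5 SD of its mean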;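 also: negative B-score means less thallium flux so channel inhibition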
# hERG rescue: compounds protecting human hERG from proarrhythmic drug block; 310,000 tested, 0.51% active; AID 1511; activation (rescue from dofetilide block), less the hit threshold, % at 10 µM; Q12809; CHO-hERG, FluxOR thallium flux, dofetilide IC70 present;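 active = activation above the mean of controls blocked by dofetilide plus 5 SD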;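 also: thallium influx through hERG after potassium depolarization seen as dye fluorescence rise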
# KCNQ1 inh: human KCNQ1 channel inhibition; AID 2642; 310,000 tested, 1.3% active; CHO-K1 KCNQ1, FluxOR thallium flux fluorescence; hits give high values; B-score at 10 µM;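 active = compounds whose thallium flux B-score, printed positive for inhibition, exceeds three library SD while starting fluorescence stays within three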;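 also: channel opened by potassium depolarization with thallium stimulus after 20 min compound exposure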
# KCNQ1 pot: potentiates or activates the human KCNQ1 potassium channel; 310,000 tested, 0.35% active; P51787; AID 2648; CHO-K1 KCNQ1, thallium flux FluxOR fluorescence; hits give high values; B-score at 10 µM;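 active = fluorescence ratio B-score, a plate-corrected score, at least three library SD, with initial intensity B-score within 5 SD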
#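 System: CHO-K1 cells stably expressing KCNQ1 / Medium: assay buffer for compound exposure, DMSO matched across wells / Reagent: thallium- and potassium-containing depolarizing buffer / Compound: one concentration, matched DMSO / Incubation: 20 min compound pretreatment at room temperature / Measured by: kinetic FluxOR fluorescence, 10 s baseline plus 110 s post-stimulus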
# KCNK3 inh: human KCNK3 channel inhibition, primary screen; CHO-KCNK3 thallium flux, FluxOR fluorescence; hits give low values; AID 602410; 340,000 tested, 0.84% active; B-score at 10 µM; O14649;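 active = B-score under library mean minus 4 SD, starting fluorescence ratio at most library mean plus 5 SD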;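 also: more negative B-score means stronger inhibition of thallium flux through KCNK3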
# KCNQ1 block val: reconfirmed blocker of the human KCNQ1 potassium channel; shares compounds with KCNQ1 inh; KCNQ1 cell line, FluxOR thallium flux fluorescence; inhibition, % at 10 µM; 1,600 tested, 93% active; AID 588353;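 active = primary screen active, with duplicate mean exceeding buffer control mean plus 3 SD of buffer wells, cut at about 28% in these data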;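 also: 0% = buffer control ratio and 100% = XE991 inhibitor control ratio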
# CHO Tl flux: activity in parental CHO cells lacking KCNQ1; shares compounds with KCNQ1 inh; parental CHO-K1, FluxOR thallium flux fluorescence ratio; hits give low values; zero means no signal rise above baseline; fluorescence ratio (Tl flux) at 10 µM; 1,600 tested, 21% active; AID 588366;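 active = mean of duplicate thallium-flux fluorescence ratios in parental host cells more than 5 SD below the buffer control mean, cut at about 0.38 in these data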;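 also: ratio is peak minus minimum fluorescence divided by baseline fluorescence; actives read low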
# KCNQ1 APC inh: human KCNQ1 inhibition validated by electrophysiology | shares compounds with KCNQ1 inh | KCNQ1-CHO cells, automated patch clamp current | calls only at 10 µM | 490 tested, 20% active;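 active = KCNQ1 current drop exceeding 3 SD of negative control wells, seen in both duplicate runs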;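 also: steady state current during a 2 s step from -80 to +40 mV; negative values mean current inhibition and positive values mean potentiation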
# KCNQ2 inh: selectivity of KCNQ1 inhibitors: inhibition of rat KCNQ2 channel; shares compounds with KCNQ1 inh; KCNQ2 cells, FluxOR thallium flux fluorescence; inhibition, % at 10 µM; 1,600 tested, 71% active;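 active = mean percent inhibition of the KCNQ2 thallium signal more than 5 SD above the buffer-only control wells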;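 also: KCNQ2 expressed in CHO cells; 0% = buffer control wells and 100% = XE-991 inhibitor control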
# Target sequence (O88943 whole entry, looked up): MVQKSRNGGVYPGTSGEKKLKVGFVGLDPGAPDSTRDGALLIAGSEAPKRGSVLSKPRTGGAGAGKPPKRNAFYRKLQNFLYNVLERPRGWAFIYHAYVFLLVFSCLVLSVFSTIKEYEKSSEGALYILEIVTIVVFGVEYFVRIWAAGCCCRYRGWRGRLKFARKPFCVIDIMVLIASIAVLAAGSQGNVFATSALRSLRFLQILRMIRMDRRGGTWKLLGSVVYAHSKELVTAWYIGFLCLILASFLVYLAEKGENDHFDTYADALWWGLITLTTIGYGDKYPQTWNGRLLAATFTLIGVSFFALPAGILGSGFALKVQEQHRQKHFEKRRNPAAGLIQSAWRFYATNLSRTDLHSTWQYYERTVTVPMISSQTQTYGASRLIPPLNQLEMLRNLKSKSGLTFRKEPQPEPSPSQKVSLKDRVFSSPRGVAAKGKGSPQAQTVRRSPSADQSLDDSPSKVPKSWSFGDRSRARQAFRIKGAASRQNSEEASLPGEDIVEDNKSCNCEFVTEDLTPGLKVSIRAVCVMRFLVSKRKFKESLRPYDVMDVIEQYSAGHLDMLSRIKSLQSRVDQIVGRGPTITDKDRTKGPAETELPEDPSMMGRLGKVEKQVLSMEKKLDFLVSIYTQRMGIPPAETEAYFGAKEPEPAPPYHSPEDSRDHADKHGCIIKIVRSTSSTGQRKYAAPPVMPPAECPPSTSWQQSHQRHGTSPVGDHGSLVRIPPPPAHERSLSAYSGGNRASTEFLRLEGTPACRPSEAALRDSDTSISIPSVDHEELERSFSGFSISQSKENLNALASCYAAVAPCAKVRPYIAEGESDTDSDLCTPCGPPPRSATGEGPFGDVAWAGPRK
# KCNQ1-KCNE1 inh: KCNQ1 inhibitor that also blocks human KCNQ1/KCNE1 channel; 1,600 tested, 77% active; inhibition, % at 10 µM; shares compounds with KCNQ1 inh; KCNQ1/KCNE1 cells, FluxOR thallium flux fluorescence;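 active = mean percent inhibition of duplicate wells above the buffer-only control mean plus 3 SD of those controls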;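 also: 0% = buffer only wells and 100% = XE-991 inhibitor control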
# * = called active by the depositor; i = inactive; . = no result shown; + = active, no number.
SMILES,Kir21 block,KCNK9 inh,hERG rescue,KCNQ1 inh,KCNQ1 pot,KCNK3 inh,KCNQ1 block val,CHO Tl flux,KCNQ2 inh,KCNQ1-KCNE1 inh,others
COc1cc(CN2CCN(c3ccc(C)cc3)CC2)cc([N+](=O)[O-])c1O,0.08,i,-13,i,i,.,.,.,.,.,
CC(=O)c1ccc(NC(=S)NC(C)CCc2ccccc2)cc1 (configuration not stated),-0.12,i,-10,7*,i,i,38*,0.5,i,41%*,
Nc1cc([N+](=O)[O-])cc2oc(-c3ccccc3)cc12,-1.7,i,-2,i,i,i,.,.,.,.,
NC(=O)C1CCN(C(=O)c2ccc(NS(=O)(=O)c3ccc(Br)s3)cc2)CC1,.,.,.,.,.,i,.,.,.,.,
CN(C)S(=O)(=O)c1ccc(Cl)c(NC(=O)COC(=O)c2cc(-c3ccccc3)nc3ccccc23)c1,0.88,i,-10,6*,i,i,60*,0.49,74%*,74%*,
C=CCNC(=S)Nc1ccc(OC(F)F)c(Cl)c1,-0.18,i,-13,9*,i,i,0,0.53,61%*,i,
c1cncc(CNc2ncnc3sccc23)c1,-1,i,-11,10*,i,i,0,0.46,i,i,
O=C1CSC(=S)N1N=Cc1ccc2c(c1)OCO2,.,.,.,.,.,i,.,.,.,.,
Cc1ccc(NC(=O)c2ccc3c(SCC(=O)O)c4c(nc3c2)CCCC4)c(Br)c1,2.1,i,-9,i,i,i,.,.,.,.,
Cn1c(=O)c2[nH]c(-c3ccccc3Cl)c(O)c2n(C)c1=O,0.05,i,-5,6*,i,i,82*,0.41,i,98%*,
O=C(CCCSc1nc2ccccc2c(=O)[nH]1)c1ccc(F)cc1,-3.3,i,-7,i,i,i,.,.,.,.,
CC(C)(Cc1ccc(O)cc1)NC(=O)SCc1ccccc1,-1.1,i,-10,7*,i,i,50*,0.5,i,78%*,
O=C(COc1ccc(C(=O)NCCN2CCOCC2)cc1)Nc1cccc(C(F)(F)F)c1,1.6,i,-10,i,i,i,.,.,.,.,
CCCCOc1ccc(Br)cc1CSC(=N)N,-7.5*,i,-15,7*,i,i,90*,0.43,60%*,i,KCNQ1 APC inh=+
c1ccc(-c2csc3ncnc(NCC4COc5ccccc5O4)c23)cc1 (configuration not stated),0.76,i,-11,9*,i,i,151*,0.35*,132%*,+,
Cc1cccc(OCC(=O)Nc2ccc3c(c2)nc(CCN2CCN(C)CC2)n3C)c1,-0.05,i,-5,9*,i,i,0,0.5,i,i,
CCOc1ccc(NC(=O)Nc2nc(SCC)ns2)cc1,0.29,i,-3,10*,i,i,80*,0.51,i,36%*,
CCn1c2c(c3cc(Br)ccc31)CCC/C2=N\O,-0.51,i,-4,i,i,i,.,.,.,.,
CCC(C)n1c(NC(=O)c2ccccc2)c(C#N)c2nc3ccccc3nc21 (configuration not stated),-0.16,i,-15,8*,i,i,82*,0.44,64%*,i,
